Source: PMC5771089 (Theranostics, 2018)

Columns and labels:
[1] = molecular target: biotinylated BSA (serum albumin) (Bos taurus, UniProt P02769); test: Kinetic binding assay by biolayer interferometry; parameters: species or system bovine
Outline: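 Biolayer interferometry on streptavidin biosensors. Steps: PBS baseline 60 s; biotin-BSA load (1 µg/mL) 600 s; PBS 60 s; biocytin quench (1 µg/mL) 180 s; PBS 60 s; test compound association 600 s; dissociation 600 s. Nonspecific signal subtracted, taken from BSA-loaded sensor in buffer alone and blank sensor with analyte.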

[2] = test system: HCT116/SSTR2 tumor xenografts; test: In vivo PET in HCT116/SSTR2 xenografts; parameters: species or system mouse
[3] = test system: HCT116/SSTR2 (SSTR2+) and HCT116 (SSTR2-) cells; test: Cell uptake/internalization; format: cell-based, human
Outline: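 HCT116/SSTR2 (transfected) and parental HCT116 cells grown in McCoy's 5A with 10% FBS at 37 °C, 5% CO2. 10^5 cells/well plated 24 h ahead, PBS-washed, then given 18.5 KBq/well 86Y-labelled tracer in 0.5 mL medium with 1% (w/v) HSA. At each time point: PBS wash, then 0.1 M NaOH lysis. For internalized fraction, surface tracer stripped first with 1 min glycine 50 mM/NaCl 100 mM, pH 2.8. Gamma-counted as % of added activity; triplicates; blocking at 24 h.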

Sequence of biotinylated BSA (serum albumin) (P02769 25-607): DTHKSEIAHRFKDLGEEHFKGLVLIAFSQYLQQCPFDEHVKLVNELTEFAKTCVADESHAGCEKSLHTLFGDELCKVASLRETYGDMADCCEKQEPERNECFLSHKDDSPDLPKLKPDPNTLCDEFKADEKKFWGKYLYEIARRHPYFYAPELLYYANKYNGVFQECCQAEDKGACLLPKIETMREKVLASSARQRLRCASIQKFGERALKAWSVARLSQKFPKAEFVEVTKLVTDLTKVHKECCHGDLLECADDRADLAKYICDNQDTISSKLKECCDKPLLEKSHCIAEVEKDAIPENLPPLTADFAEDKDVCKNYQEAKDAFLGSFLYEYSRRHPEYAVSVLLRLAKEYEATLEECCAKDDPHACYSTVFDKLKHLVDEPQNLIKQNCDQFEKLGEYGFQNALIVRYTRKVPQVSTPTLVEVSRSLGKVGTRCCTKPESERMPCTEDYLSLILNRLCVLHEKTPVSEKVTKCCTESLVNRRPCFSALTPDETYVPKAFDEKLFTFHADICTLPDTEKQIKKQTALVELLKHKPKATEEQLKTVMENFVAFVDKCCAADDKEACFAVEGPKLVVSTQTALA

Row | SMILES | Kd [1] [µM] | Amount retained in the blood compared to ^86Y-TATE ([2]; 1 h p.i., PET quantification) [fold] | Tumor exposure to the radioisotope (AUC) compared to ^86Y-TATE ([2]; AUC of tumor radioactivity over time, non-decay corrected data) | Increase of half-life in the blood compared to ^86Y-TATE ([2]; PET quantification, i.v. 0.92 MBq (4 nmol)) [fold] | Cell uptake (percent of added radioactivity) ([3]; HCT116/SSTR2 cells, 24 h, 18.5 KBq/well, medium with 1% (w/v) HSA, triplicate) [%] | Uptake/internalization in SSTR2 positive vs SSTR2 negative cells ([3]; HCT116/SSTR2 vs HCT116, 1% HSA, p < 0.001)
1 | Cc1cc(-c2ccc(NC(=O)[C@H](CCCCNC(=O)CCN3C(=O)CC(SCC(=O)N[C@H](Cc4ccccc4)C(=O)N[C@H]4CSSC[C@@H](C(=O)N[C@H](C(=O)O)[C@@H](C)O)NC(=O)[C@H]([C@@H](C)O)NC(=O)[C@H](CCCCN)NC(=O)[C@@H](Cc5c[nH]c6ccccc56)NC(=O)[C@H](Cc5ccc(O)cc5)NC4=O)C3=O)NC(=O)CN3CCN(CC(=O)O)CCN(CC(=O)O)CCN(CC(=O)O)CC3)c(C)c2)ccc1N=Nc1ccc2c(S(=O)(=O)O)cc(S(=O)(=O)O)c(N)c2c1O (stereo partly drawn) [EB-TATE] | 4.8 | – | – | – | – | –
2 | Cc1cc(-c2ccc(NC(=O)[C@H](CCCCNC(=O)CCN3C(=O)CC(SCC(=O)N[C@H](Cc4ccccc4)C(=O)N[C@H]4CSSC[C@@H](C(=O)N[C@H](C(=O)O)[C@@H](C)O)NC(=O)[C@H]([C@@H](C)O)NC(=O)[C@H](CCCCN)NC(=O)[C@@H](Cc5c[nH]c6ccccc56)NC(=O)[C@H](Cc5ccc(O)cc5)NC4=O)C3=O)NC(=O)CN3CCN(CC(=O)O)CCN(CC(=O)O)CCN(CC(=O)O)CC3)c(C)c2)ccc1N=Nc1ccc2c(S(=O)(=O)O)cc(S(=O)(=O)O)c(N)c2c1O (stereo partly drawn) [^86Y-EB-TATE, metal not drawn] | – | 4 | approximately 6 fold | 2 | 12.05±0.67 | significantly higher
